# ChEMBL document CHEMBL1828575, “Design, synthesis and antiproliferative activities of biarylolefins based on polyhydroxylated and carbohydrate scaffolds” (Eur J Med Chem, 2011)
# Experiments:
# Format in all cases: functional
# COLO 205 [1] = assay: Antitumor activity against human COLO205 cells after 48 hrs by SRB assay; conditions: COLO 205, 48 h
# Outline: (§1)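 NCI60 panel in RPMI 1640 with 5% FBS and 2 mM L-glutamine. Cells were plated at 5000–40,000/well by doubling time, held 24 h, then time-zero plates were TCA-fixed. Five concentrations (10-fold or half-log dilutions of DMSO stocks) were applied for 48 h at 37 °C, 5% CO2. Cells were fixed with cold TCA (10% final adherent, 16% suspension) and stained with 0.4% SRB. Bound dye was dissolved in 10 mM Tris and read at 515 nm. GI50, TGI and LC50 were calculated per line.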
# SK-OV-3 = assay: Cytotoxicity against human SKOV3 cells assessed as cellular growth at 10 uM after 48 hrs by SRB assay
# Outline: (§2)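 NCI-60 panel lines grown in RPMI 1640 with 5% FBS and 2 mM L-glutamine. Plated at 5000–40,000 cells/well and preincubated 24 h at 37 °C, 5% CO₂, with time-zero plates fixed in TCA. Compounds, dissolved in DMSO and diluted in medium, were applied for 48 h. Cells were TCA-fixed (10% final for adherent, 16% for suspension) and stained with 0.4% SRB in 1% acetic acid. Dye was solubilised in 10 mM Tris base and read at 515 nm; growth was expressed as a percentage of untreated control.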
# HOP-62 = assay: Antitumor activity against human HOP62 cells after 48 hrs by SRB assay; conditions: HOP-62, 48 h; outline: as §1
# CAKI-1 = assay: Cytotoxicity against human Caki1 cells assessed as cellular growth at 10 uM after 48 hrs by SRB assay
# Outline: (§3)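 NCI60 single-dose screen of cells in RPMI 1640 with 5% FBS and 2 mM L-glutamine, preincubated 24 h at 37 °C, 5% CO₂. Cells were then exposed 48 h to compound added from DMSO stock. TCA-fixed, stained with 0.4% SRB in 1% acetic acid, dye solubilised in 10 mM Tris base and read at 515 nm. Growth is given as percent of untreated control.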
# SF-295 [2] = assay: Cytotoxicity against human SF295 cells assessed as cellular growth at 10 uM after 48 hrs by SRB assay; outline: as §2
# UO-31 = assay: Cytotoxicity against human UO31 cells assessed as cellular growth at 10 uM after 48 hrs by SRB assay; outline: as §2
# U-251 [3] = assay: Antitumor activity against human U251 cells after 48 hrs by SRB assay; conditions: U-251, 48 h
# Outline: (§4)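 NCI60 panel cells grown in RPMI 1640 with 5% FBS and 2 mM L-glutamine, plated at 5000–40,000 cells/well and preincubated 24 h at 37 °C, 5% CO₂. Compound was added from DMSO at five concentrations, 10-fold or 1/2 log dilutions, then incubated 48 h.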
# RXF 393 = assay: Antitumor activity against human RXF393 cells after 48 hrs by SRB assay; conditions: RXF 393, 48 h; outline: as §1
# HCT-15 = assay: Cytotoxicity against human HCT15 cells assessed as cellular growth at 10 uM after 48 hrs by SRB assay; outline: as §3
# SF-295 [4] = assay: Antitumor activity against human SF295 cells after 48 hrs by SRB assay; conditions: SF-295, 48 h; outline: as §1
# TK-10 = assay: Cytotoxicity against human TK10 cells assessed as cellular growth at 10 uM after 48 hrs by SRB assay; outline: as §2
# COLO 205 [5] = assay: Cytotoxicity against human COLO205 cells assessed as cellular growth at 10 uM after 48 hrs by SRB assay; outline: as §3
# U-251 [6] = assay: Cytotoxicity against human U251 cells assessed as cellular growth at 10 uM after 48 hrs by SRB assay; outline: as §2
# UACC-62 = assay: Antitumor activity against human UACC62 cells after 48 hrs by SRB assay; conditions: UACC-62, 48 h; outline: as §4
# SK-MEL-5 = assay: Cytotoxicity against human SK-MEL-5 cells assessed as cellular growth at 10 uM after 48 hrs by SRB assay; outline: as §2
# MDA-MB-468 = assay: Cytotoxicity against human MDA-MB-468 cells assessed as cellular growth at 10 uM after 48 hrs by SRB assay; outline: as §2
# UACC-257 = assay: Antitumor activity against human UACC257 cells after 48 hrs by SRB assay; conditions: UACC-257, 48 h; outline: as §4
# HCT-116 = assay: Antitumor activity against human HCT116 cells after 48 hrs by SRB assay; conditions: HCT-116, 48 h; outline: as §1
# SNB-75 = assay: Antitumor activity against human SNB75 cells after 48 hrs by SRB assay; conditions: SNB-75, 48 h; outline: as §4
# SK-MEL-28 = assay: Antitumor activity against human SK-MEL-28 cells after 48 hrs by SRB assay; conditions: SK-MEL-28, 48 h; outline: as §4
# SF-268 = assay: Antitumor activity against human SF268 cells after 48 hrs by SRB assay; conditions: SF-268, 48 h; outline: as §1
# [7] = Antitumor activity against human Hs 578T cells after 48 hrs by SRB assay; outline: as §1
# KM12 = assay: Cytotoxicity against human KM12 cells assessed as cellular growth at 10 uM after 48 hrs by SRB assay; outline: as §3
# [8] = read-out: LC50 (the source's name)
# [9] = read-out: pLC50 (the source's name) (converted)
compound,measurement,setting,value
COc1ccc(/C(=C2\O[C@@H]([C@H]3COC(C)(C)O3)[C@H]3OC(C)(C)O[C@@H]23)c2cc(OC)c(OC)c(OC)c2)cc1O,GI50,COLO 205 [1]; read-out: GI50,27.3 µM
same,CC50,COLO 205 [1]; [8],> 100 µM
same,TGI,COLO 205 [1]; read-out: TGI,63.7 µM
same,GI50,COLO 205 [1]; read-out: pGI50 (converted),27.5 µM
same,CC50,COLO 205 [1]; [9],> 100 µM
same,TGI,COLO 205 [1]; read-out: pTGI (converted),63.1 µM
same,Activity,SK-OV-3,90.14%
same,GI50,HOP-62,10.9 µM
same,TGI,HOP-62,34.7 µM
same,CC50,HOP-62; [8],> 100 µM
same,Activity,CAKI-1,110.64%
same,Activity,SF-295 [2],77.57%
same,Activity,UO-31,123.08%
same,GI50,U-251 [3],3.12 µM
same,TGI,U-251 [3],11.8 µM
same,CC50,U-251 [3]; [8],> 100 µM
same,GI50,RXF 393,2.54 µM
same,TGI,RXF 393,5.99 µM
same,CC50,RXF 393; [8],32.6 µM
same,Activity,HCT-15,32.51%
same,CC50,SF-295 [4]; [8],> 100 µM
same,TGI,SF-295 [4]; read-out: TGI,43.8 µM
same,GI50,SF-295 [4]; read-out: pGI50 (converted),18.6 µM
same,CC50,SF-295 [4]; [9],> 100 µM
same,TGI,SF-295 [4]; read-out: pTGI (converted),43.7 µM
same,Activity,TK-10,116.76%
same,Activity,COLO 205 [5],120.67%
same,Activity,U-251 [6],61.19%
same,GI50,UACC-62; read-out: GI50,22.9 µM
same,CC50,UACC-62; [8],> 100 µM
same,TGI,UACC-62; read-out: TGI,57.6 µM
same,GI50,UACC-62; read-out: pGI50 (converted),22.9 µM
same,CC50,UACC-62; [9],> 100 µM
same,TGI,UACC-62; read-out: pTGI (converted),57.5 µM
same,Activity,SK-MEL-5,61.79%
same,Activity,MDA-MB-468,112.6%
same,GI50,UACC-257; read-out: GI50,39.4 µM
same,CC50,UACC-257; [8],> 100 µM
same,TGI,UACC-257; read-out: TGI,> 100 µM
same,GI50,UACC-257; read-out: pGI50 (converted),39.8 µM
same,CC50,UACC-257; [9],> 100 µM
same,TGI,UACC-257; read-out: pTGI (converted),> 100 µM
same,GI50,HCT-116,> 100 µM
same,LC50 (concentration giving 50% net cell kill),HCT-116,> 100 µM
same,TGI,HCT-116,> 100 µM
same,GI50,SNB-75,2.89 µM
same,TGI,SNB-75,7.44 µM
same,CC50,SNB-75; [8],> 100 µM
same,LC50 (50% lethal concentration),SK-MEL-28,> 100 µM
same,GI50,SK-MEL-28; read-out: GI50,10.6 µM
same,TGI,SK-MEL-28; read-out: TGI,> 100 µM
same,GI50,SK-MEL-28; read-out: pGI50 (converted),10.5 µM
same,CC50,SK-MEL-28; [9],> 100 µM
same,TGI,SK-MEL-28; read-out: pTGI,> 100 µM
same,LC50 (concentration killing 50% of cells relative to time zero),SF-268,> 100 µM
same,GI50,SF-268; read-out: GI50,7.96 µM
same,TGI,SF-268; read-out: TGI,53.6 µM
same,GI50,SF-268; read-out: pGI50 (converted),7.94 µM
same,CC50,SF-268; [9],> 100 µM
same,TGI,SF-268; read-out: pTGI (converted),53.7 µM
same,GI50,[7],4.44 µM
same,TGI,[7],53.4 µM
same,CC50,[7]; [8],> 100 µM
same,Activity,KM12,5.71%
